We go through 18 compounds from ChEMBL document CHEMBL3576795, “Neolignans and other metabolites from Ocotea cymosa from the Madagascar rain forest and their biological activities” (J Nat Prod, 2015).

One assay concerns A2780. The experiment in a line: Antiproliferative against human A2780 cells after 2 days by AlamarBlue assay. The format is functional, cell-based. (The colour change of resazurin is a common sign of viable cells or microbes.)
In assay [1] the test system is Plasmodium falciparum. Kind of assay: Antiplasmodium activity against chloroquine-resistant intraerythrocytic stage of Plasmodium falciparum Dd2 assessed as parasite growth inhibition after 72 hrs by SYBR Green I staining-based assay. The conditions noted are these: Dd2, 72 h. The format is functional, organism-based. Put shortly:
(§1)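 Dd2 ring-stage cultures at 1% hematocrit and 1% parasitaemia were grown for 72 h at 37°C in 5.05% CO2/4.93% O2/90.2% N2 with increasing drug concentrations. Viability was read by SYBR Green I DNA quantitation in lysis buffer. IC50 was obtained by nonlinear regression and averaged over three independent runs, each in duplicate, ± S.E.M.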

The subject of assay [2] is Plasmodium falciparum. Kind of assay: Antiplasmodium activity against Plasmodium falciparum Dd2. The format is functional, organism-based. A digest of the protocol:
as §1

The next assay relates to Aedes aegypti. Kind of assay: Insecticidal activity against Aedes aegypti assessed as mortality at 4 mg/ml after 3 days. The format is functional. As to conditions: 72 h. A digest of the protocol:
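A DMSO master stock of 4000 ppm was diluted with 90:10 water:acetone and robotically dispensed into six replicate plates. Plates were infested with about 1-day-old Aedes aegypti larvae hatched overnight in water with liver powder. They were covered to limit drying, held at room temperature for 3 days, and each well was scored for mortality.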

The subject of assay [3] is Plasmodium falciparum. The experiment in a line: Antiplasmodium activity against chloroquine-sensitive Plasmodium falciparum PoW infected in human RBC assessed as parasite growth inhibition after 42 hrs by microculture radioisotope technique. The format is functional, organism-based.
Assay [4] deals with Plasmodium falciparum. Kind of assay: Antiplasmodium activity against chloroquine-resistant Plasmodium falciparum Dd2 infected in human RBC assessed as parasite growth inhibition after 42 hrs by microculture radioisotope technique. The format is functional, organism-based. The conditions noted are these: Dd2, 42 h.

The structures appear in SMILES notation. Active and inactive are the calls of the source. The rule behind the calls is not given here. Where only a bound is given, the exact number is not on record here.

Consider `C=CC[C@@]12C[C@]3(OCOC3=CC1=O)[C@@H](C)[C@@H]2c1cc(OC)c(OC)c(OC)c1`, for which the inhibition result with A2780 was “inactive”. Turning to `C=CCc1ccc(O[C@]23C[C@@H](CC=C)C(=O)C=C2OCO3)c(OC)c1`, in the assay with A2780, the inhibition result was “inactive”. The IC50 is the concentration that gives 50% inhibition. Take `C=CC[C@]12C[C@@]3(OCOC3=CC1=O)[C@H](C)[C@@H]2c1cc(OC)c(OC)c(OC)c1`: the 50% inhibitory concentration (IC50) with Plasmodium falciparum [1] stood at 7.7 µM; in the assay on Plasmodium falciparum [2], 40.5 µM. The inhibition result in the assay with A2780 was “inactive”. Consider `C=CCc1cc(OC)c(O[C@]23C[C@@H](CC=C)C(=O)C=C2OCO3)c(OC)c1`, for which the inhibition result in the assay with A2780 was “inactive”. On the same count and under the same terms, in the case of `C=CCC1(C(C)Cc2ccc(O)c(OC)c2)C=C2OCOC2=CC1=O` (stereo not drawn) it was “inactive”. Turning to `C=CCC1(C(C)Cc2cc(OC)c(OC)c(OC)c2)C=C2OCOC2=CC1=O` (stereo not drawn), the inhibition entry in the assay with A2780 was “inactive”.

One may read the mortality as the percentage killed. Regarding `C=CCc1cc2c(cc1O[C@@H](C)Cc1cc(OC)c(OC)c(OC)c1)OCO2`, the mortality at 4000 µg/mL in the assay with Aedes aegypti was ≥ 80%. For the same compound, the inhibition entry in the assay on A2780 is “inactive”. Consider `C=CCC1(C(C)Cc2ccc(OC)c(OC)c2)C=C2OCOC2=CC1=O` (stereo not drawn), for which the inhibition result in the assay with A2780 is “inactive”. On to `C[C@@H]1CC[C@H]2[C@@H](C)C(=O)O[C@@H]3O[C@@]4(C)CC[C@@H]1[C@]32OO4` [ARTEMISININ], for which the IC50 in the assay on Plasmodium falciparum [1] came out at 0.00082 µM.

As to `C=CC[C@]12C[C@@]3(OCOC3=CC1=O)[C@H](C)[C@@H]2c1cc(OC)c2c(c1)OCO2`, the IC50 in the assay with Plasmodium falciparum [1] was found to be 4.1 µM. Besides, the inhibition result in the assay on A2780 is “inactive”.

Consider `C=CC[C@@]12C[C@]3(OCOC3=CC1=O)[C@@H](C)[C@@H]2c1cc(OC)c2c(c1)OCO2`, for which the inhibition result in the assay on A2780 was “inactive”.

Take `C=CCc1cc(OC)c(O[C@@H](C)Cc2cc(OC)c(OC)c(OC)c2)c(OC)c1`: the half-maximal inhibitory concentration (IC50) with Plasmodium falciparum [1] came to 3.3 µM; in the assay on Plasmodium falciparum [2], 3.1 µM. The inhibition entry in the assay with A2780 was “inactive”. Take `C=CCc1cc2c(c3c1O[C@H](c1cc(OC)c(OC)c(OC)c1)[C@H]3C)OCO2` (relative stereo): the mortality at 4000 µg/mL in the assay with Aedes aegypti is ≥ 80%. The 50% inhibitory concentration (IC50) in the assay on Plasmodium falciparum [1] came out at 0.45 µM; in the assay on Plasmodium falciparum [2], 4.7 µM. Moreover, the inhibition entry in the assay on A2780 was “inactive”.

Regarding `C=CC[C@@]12C[C@]3(OCOC3=CC1=O)[C@@H](C)[C@@H]2c1cc(O)c2c(c1)OCO2`, the values for the IC50 in the assay on Plasmodium falciparum [1] and in the assay on Plasmodium falciparum [2] were 42 µM and 28.4 µM, respectively. Besides, the inhibition entry in the assay with A2780 is “inactive”. For the compound `C/C=C/c1cc(OC)c(OC(C)Cc2cc(OC)c(OC)c(OC)c2)c(OC)c1` (stereo not drawn), the half-maximal inhibitory concentration (IC50) is 12.4 µM in the assay with Plasmodium falciparum [3] and 14.9 µM in the assay with Plasmodium falciparum [4]. `C=CCc1cc2c(c3c1O[C@H](c1ccc4c(c1)OCO4)[C@H]3C)OCO2`: the inhibition result in the assay on A2780 was “inactive”. `C=CC[C@@]12C[C@]3(OCOC3=CC1=O)[C@@H](C)[C@@H]2c1ccc2c(c1)OCO2`: the mortality at 4000 µg/mL in the assay with Aedes aegypti is ≥ 80%. In the assay with Plasmodium falciparum [1], the IC50 is 14.6 µM. Also, the inhibition entry with A2780 is “inactive”.

For the compound `C=CCC1(C(C)Cc2cc(OC)c(O)c(OC)c2)C=C2OCOC2=CC1=O` (stereo not drawn), inhibition in the assay with Plasmodium falciparum [2] was half-maximal at 42.1 µM (IC50). The inhibition result with A2780 is “inactive”.
